Measurements published in ChEMBL document CHEMBL4330096, “Discovery of potent and selective 5-azaindazole inhibitors of leucine-rich repeat kinase 2 (LRRK2) - Part 1” (Bioorg Med Chem Lett, 2019).

Experiments:
[1] = target: Serine/threonine-protein kinase 26 (Homo sapiens) (UniProt Q9P289); experiment: Inhibition of MST4 (unknown origin) at 1 uM relative to control
In short: (§1)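 Single-concentration screen of each compound against a 59-protein-kinase panel, run at 10 µM or 1 µM. Activity relative to control is shown as a heat map across the panel.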

[2] = target: Protein kinase C alpha type (Homo sapiens) (UniProt P17252); experiment: Inhibition of PKCa (unknown origin) at 1 uM relative to control; in short: as §1
Homo sapiens = species: Homo sapiens; experiment: Inhibition of VEGFR (unknown origin) at 1 uM relative to control
In short: (§2)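 Single-concentration screen across a panel of 59 protein kinases, with each compound tested at one fixed concentration. The read-out is residual kinase activity relative to control. Panel results are also condensed into a rescaled geometric mean (RGM) selectivity score.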

[3] = target: RAC-beta serine/threonine-protein kinase (Homo sapiens) (UniProt P31751); experiment: Inhibition of PKBb (unknown origin) at 1 uM relative to control; in short: as §1
[4] = target: Ribosomal protein S6 kinase beta-1 (Homo sapiens) (UniProt P23443); experiment: Inhibition of S6K1 (unknown origin) at 1 uM relative to control; in short: as §2
[5] = target: Insulin-like growth factor 1 receptor (Homo sapiens) (UniProt P08069); experiment: Inhibition of IGF1R (unknown origin) at 1 uM relative to control
In short: (§3)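 Single-point screen of each compound against a panel of 59 protein kinases, at 1 or 10 μM. The panel data are also summarised as a rescaled geometric mean selectivity score.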

[6] = target: CDK2/Cyclin A2 (Homo sapiens) (UniProt P24941+P20248); experiment: Inhibition of CDK2/cyclinA (unknown origin) at 1 uM relative to control; assay type: protein-complex assay; in short: as §3
[7] = target: T1, Serine/threonine-protein kinase Chk1 (Homo sapiens) (UniProt O14757); experiment: Inhibition of CHK1 (unknown origin) at 1 uM relative to control; in short: as §3
T1 sequence (whole entry): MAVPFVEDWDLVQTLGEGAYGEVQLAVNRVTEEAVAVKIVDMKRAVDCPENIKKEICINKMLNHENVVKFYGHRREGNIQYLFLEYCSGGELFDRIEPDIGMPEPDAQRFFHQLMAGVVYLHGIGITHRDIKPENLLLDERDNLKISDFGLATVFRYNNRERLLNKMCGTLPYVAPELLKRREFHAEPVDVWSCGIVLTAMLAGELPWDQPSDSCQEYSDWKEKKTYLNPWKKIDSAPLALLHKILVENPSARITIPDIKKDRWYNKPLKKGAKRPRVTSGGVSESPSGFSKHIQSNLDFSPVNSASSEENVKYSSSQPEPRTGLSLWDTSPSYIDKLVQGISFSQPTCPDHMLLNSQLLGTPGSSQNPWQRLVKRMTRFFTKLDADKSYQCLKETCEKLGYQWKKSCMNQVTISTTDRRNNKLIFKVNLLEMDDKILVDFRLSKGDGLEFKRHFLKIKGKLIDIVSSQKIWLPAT

[8] = target: Homeodomain-interacting protein kinase 2 (Homo sapiens) (UniProt Q9H2X6); experiment: Inhibition of HIPK2 (unknown origin) at 1 uM relative to control; in short: as §3
[9] = target: Serine/threonine-protein kinase pim-1 (Homo sapiens) (UniProt P11309); experiment: Inhibition of PIM1 (unknown origin) at 1 uM relative to control; in short: as §1
[10] = target: T2, Serine/threonine-protein kinase Nek2 (Homo sapiens) (UniProt P51955); experiment: Inhibition of NEK2a (unknown origin) at 1 uM relative to control; in short: as §1
T2 sequence (whole entry): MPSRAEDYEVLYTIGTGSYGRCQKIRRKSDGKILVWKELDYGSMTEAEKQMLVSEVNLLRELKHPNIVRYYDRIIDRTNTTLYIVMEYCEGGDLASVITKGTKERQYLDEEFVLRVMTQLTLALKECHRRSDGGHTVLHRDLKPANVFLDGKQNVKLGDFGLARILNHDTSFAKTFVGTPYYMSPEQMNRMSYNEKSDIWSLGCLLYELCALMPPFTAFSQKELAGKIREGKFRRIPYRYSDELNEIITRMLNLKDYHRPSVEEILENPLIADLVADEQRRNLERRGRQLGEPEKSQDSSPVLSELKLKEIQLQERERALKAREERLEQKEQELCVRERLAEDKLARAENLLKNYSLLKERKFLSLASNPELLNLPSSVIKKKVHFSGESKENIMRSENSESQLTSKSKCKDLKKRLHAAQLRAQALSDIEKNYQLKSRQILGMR

[11] = target: Rho-associated protein kinase 2 (Homo sapiens) (UniProt O75116); experiment: Inhibition of ROCK2 (unknown origin) at 1 uM relative to control; in short: as §1
[12] = target: Ribosomal protein S6 kinase alpha-3 (Homo sapiens) (UniProt P51812); experiment: Inhibition of RSK2 (unknown origin) at 1 uM relative to control; in short: as §2
[13] = target: T3, Serine/threonine-protein kinase 3 (Homo sapiens) (UniProt Q13188); experiment: Inhibition of MST2 (unknown origin) at 1 uM relative to control; in short: as §1
T3 sequence (whole entry): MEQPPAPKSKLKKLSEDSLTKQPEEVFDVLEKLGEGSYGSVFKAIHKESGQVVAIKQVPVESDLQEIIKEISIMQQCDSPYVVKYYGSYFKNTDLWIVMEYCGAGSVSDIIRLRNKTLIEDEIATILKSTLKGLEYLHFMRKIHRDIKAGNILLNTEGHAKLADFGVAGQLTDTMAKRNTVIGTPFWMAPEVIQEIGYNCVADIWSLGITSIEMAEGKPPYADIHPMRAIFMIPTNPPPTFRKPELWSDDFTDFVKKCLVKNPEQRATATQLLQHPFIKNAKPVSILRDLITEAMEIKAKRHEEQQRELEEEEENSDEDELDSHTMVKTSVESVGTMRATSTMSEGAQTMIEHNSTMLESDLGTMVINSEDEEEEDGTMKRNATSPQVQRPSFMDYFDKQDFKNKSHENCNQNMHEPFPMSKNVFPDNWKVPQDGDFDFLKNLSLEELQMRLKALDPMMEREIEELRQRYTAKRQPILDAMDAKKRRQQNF

Sequence of Ribosomal protein S6 kinase alpha-3 (Homo sapiens) (P51812 whole entry): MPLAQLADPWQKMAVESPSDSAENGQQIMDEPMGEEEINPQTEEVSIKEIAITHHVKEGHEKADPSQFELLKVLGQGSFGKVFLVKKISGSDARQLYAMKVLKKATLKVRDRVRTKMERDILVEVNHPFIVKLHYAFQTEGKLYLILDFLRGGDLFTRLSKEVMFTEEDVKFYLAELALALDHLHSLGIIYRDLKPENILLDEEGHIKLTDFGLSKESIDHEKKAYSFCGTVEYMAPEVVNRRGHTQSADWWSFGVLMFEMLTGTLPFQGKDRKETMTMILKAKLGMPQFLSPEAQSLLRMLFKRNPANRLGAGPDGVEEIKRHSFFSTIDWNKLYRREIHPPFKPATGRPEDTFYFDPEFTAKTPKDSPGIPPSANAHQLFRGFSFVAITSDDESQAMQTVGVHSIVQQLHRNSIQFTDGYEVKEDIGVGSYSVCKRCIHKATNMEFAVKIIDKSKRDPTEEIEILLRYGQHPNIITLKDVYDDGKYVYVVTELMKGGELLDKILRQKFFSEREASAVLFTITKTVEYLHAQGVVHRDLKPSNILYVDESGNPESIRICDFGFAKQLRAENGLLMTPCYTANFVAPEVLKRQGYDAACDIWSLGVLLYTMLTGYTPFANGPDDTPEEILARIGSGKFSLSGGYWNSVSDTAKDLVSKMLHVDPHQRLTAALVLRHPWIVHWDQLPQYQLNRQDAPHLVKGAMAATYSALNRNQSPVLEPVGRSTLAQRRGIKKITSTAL
Sequence of Ribosomal protein S6 kinase beta-1 (Homo sapiens) (P23443 whole entry, looked up): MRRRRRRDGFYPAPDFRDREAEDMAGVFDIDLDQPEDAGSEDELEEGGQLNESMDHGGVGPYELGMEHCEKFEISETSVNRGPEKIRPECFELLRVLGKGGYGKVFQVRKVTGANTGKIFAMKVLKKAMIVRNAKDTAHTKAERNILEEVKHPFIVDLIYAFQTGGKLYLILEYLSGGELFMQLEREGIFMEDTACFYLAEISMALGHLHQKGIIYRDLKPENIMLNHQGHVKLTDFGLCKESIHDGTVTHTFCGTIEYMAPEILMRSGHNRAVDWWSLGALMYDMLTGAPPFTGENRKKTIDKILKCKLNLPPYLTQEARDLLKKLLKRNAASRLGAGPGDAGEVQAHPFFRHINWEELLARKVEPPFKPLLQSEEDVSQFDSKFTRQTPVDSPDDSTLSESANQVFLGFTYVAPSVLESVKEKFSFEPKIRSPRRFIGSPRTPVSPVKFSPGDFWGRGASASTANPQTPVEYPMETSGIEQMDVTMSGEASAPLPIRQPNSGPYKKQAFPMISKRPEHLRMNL
Sequence of Serine/threonine-protein kinase pim-1 (Homo sapiens) (P11309 whole entry, looked up): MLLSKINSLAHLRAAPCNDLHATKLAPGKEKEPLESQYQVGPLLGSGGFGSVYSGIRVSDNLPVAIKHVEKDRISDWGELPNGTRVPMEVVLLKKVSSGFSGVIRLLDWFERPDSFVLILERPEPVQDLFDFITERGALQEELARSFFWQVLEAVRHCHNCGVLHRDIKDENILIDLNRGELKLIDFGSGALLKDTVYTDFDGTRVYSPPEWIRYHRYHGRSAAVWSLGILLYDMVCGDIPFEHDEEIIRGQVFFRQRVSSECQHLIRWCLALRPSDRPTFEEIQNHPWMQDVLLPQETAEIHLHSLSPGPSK
Sequence of Homeodomain-interacting protein kinase 2 (Homo sapiens) (Q9H2X6 whole entry, looked up): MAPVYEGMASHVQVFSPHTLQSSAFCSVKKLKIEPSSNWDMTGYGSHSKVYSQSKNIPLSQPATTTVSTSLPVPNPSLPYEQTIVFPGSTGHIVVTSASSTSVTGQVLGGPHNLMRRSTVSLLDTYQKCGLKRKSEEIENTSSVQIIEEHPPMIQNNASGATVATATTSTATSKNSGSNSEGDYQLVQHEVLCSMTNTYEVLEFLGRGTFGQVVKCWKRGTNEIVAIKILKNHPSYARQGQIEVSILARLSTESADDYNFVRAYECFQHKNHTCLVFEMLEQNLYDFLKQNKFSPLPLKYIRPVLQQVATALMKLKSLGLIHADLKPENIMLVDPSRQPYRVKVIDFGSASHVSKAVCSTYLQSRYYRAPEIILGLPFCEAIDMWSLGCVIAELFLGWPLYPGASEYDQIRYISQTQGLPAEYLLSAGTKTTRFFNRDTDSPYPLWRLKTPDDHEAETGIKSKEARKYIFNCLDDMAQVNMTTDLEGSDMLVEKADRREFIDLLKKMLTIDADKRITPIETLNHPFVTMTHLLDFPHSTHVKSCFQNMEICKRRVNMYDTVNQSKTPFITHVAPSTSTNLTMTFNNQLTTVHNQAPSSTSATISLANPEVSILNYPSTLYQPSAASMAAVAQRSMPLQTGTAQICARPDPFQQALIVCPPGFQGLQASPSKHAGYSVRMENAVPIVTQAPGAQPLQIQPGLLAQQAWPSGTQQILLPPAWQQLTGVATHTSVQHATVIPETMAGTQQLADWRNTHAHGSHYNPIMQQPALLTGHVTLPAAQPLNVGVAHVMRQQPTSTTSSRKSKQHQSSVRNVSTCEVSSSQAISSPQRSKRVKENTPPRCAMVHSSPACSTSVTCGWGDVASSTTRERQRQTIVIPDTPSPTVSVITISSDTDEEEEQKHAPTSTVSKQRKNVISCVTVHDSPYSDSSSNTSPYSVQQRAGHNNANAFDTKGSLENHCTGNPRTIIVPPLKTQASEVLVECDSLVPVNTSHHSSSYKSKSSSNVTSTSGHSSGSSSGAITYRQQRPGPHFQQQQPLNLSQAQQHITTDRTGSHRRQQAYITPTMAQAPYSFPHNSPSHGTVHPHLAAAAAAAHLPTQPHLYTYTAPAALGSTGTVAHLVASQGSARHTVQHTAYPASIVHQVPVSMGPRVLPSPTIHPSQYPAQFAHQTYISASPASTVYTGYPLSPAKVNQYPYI
Sequence of Insulin-like growth factor 1 receptor (Homo sapiens) (P08069 31-736 limits assumed): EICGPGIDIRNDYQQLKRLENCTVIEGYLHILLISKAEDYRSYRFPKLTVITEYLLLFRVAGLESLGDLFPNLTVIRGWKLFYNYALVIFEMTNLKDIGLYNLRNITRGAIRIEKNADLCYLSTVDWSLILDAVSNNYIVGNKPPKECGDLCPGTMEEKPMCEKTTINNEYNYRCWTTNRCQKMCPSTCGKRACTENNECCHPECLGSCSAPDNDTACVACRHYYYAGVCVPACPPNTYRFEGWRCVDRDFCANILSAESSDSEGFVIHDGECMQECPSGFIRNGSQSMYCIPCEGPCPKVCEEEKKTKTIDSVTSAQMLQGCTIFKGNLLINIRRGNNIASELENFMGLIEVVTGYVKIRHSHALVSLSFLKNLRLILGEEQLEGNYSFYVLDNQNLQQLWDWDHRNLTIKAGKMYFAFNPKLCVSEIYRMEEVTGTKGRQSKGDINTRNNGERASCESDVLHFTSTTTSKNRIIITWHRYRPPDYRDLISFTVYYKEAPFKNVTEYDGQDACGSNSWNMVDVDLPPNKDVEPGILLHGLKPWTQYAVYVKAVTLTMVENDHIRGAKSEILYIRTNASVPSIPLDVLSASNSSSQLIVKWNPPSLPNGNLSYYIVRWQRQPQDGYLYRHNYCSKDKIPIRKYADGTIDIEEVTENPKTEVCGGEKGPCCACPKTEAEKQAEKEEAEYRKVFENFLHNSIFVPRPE
Sequence of Insulin-like growth factor 1 receptor (Homo sapiens) (P08069 741-1367 limits assumed): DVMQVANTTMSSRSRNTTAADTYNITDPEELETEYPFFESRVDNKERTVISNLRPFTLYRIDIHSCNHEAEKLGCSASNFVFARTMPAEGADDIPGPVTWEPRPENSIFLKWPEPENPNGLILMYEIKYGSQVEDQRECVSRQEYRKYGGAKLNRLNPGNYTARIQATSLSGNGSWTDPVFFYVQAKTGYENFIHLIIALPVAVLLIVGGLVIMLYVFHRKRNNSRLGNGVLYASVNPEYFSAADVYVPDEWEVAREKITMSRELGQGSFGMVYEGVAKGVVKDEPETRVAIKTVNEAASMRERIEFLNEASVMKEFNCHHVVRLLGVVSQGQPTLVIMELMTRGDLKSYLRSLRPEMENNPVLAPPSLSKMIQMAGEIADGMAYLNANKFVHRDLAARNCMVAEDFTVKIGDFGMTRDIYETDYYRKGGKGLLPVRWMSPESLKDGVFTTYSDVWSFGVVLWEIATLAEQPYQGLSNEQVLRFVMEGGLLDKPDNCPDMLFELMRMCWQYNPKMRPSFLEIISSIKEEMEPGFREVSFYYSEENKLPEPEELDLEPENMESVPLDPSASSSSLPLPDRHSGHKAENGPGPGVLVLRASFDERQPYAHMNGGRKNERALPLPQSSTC
Sequence of Serine/threonine-protein kinase 26 (Homo sapiens) (Q9P289 2-416 limits assumed): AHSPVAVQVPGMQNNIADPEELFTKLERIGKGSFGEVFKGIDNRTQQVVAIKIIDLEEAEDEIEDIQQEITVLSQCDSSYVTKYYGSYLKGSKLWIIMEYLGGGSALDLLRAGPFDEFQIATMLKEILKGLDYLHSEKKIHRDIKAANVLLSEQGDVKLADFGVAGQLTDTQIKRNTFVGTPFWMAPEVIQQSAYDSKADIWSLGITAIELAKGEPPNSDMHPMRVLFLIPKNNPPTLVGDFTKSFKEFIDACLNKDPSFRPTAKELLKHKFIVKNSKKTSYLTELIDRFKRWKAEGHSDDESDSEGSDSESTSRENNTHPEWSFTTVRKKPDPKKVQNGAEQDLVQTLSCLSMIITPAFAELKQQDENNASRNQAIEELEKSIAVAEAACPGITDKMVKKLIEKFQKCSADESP
Sequence of RAC-beta serine/threonine-protein kinase (Homo sapiens) (P31751 whole entry): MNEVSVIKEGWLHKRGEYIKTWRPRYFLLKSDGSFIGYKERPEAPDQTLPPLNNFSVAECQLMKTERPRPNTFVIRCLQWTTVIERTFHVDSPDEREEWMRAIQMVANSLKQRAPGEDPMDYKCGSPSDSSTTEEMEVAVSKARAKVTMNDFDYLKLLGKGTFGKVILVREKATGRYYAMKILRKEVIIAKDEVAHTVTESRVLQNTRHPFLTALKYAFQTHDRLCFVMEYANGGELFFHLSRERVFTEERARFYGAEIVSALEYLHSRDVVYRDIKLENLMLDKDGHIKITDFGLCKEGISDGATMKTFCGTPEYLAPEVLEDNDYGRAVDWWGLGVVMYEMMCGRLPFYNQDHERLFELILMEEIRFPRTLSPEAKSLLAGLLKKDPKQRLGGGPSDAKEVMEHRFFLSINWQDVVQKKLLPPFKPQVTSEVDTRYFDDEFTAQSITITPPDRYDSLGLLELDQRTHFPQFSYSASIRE

Structure (SMILES) | inhibition [1] [%] | inhibition [2] [%] | inhibition (Homo sapiens) [%] | inhibition [3] [%] | inhibition [4] [%] | inhibition [5] [%] | inhibition [6] [%] | inhibition [7] [%] | inhibition [8] [%] | inhibition [9] [%] | inhibition [10] [%] | inhibition [11] [%] | inhibition [12] [%] | inhibition [13] [%]
c1cc(-c2n[nH]c3ccnc(OC4CCOCC4)c23)cc(N2CCOCC2)n1 | 3 | 0 | 2 | 0 | 0 | 11 | 23 | 0 | 6 | 34 | 0 | 0 | 0 | 7
CC(C)n1cc(-c2n[nH]c3ccnc(OC4CCOCC4)c23)cn1 | 47 | 0 | 59 | 27 | 16 | 40 | 66 | 5 | 9 | 77 | 8 | 28 | 58 | 40
